Results reported in article PMC8456861 (Transplant International, 2021).
“Also recorded” adds a separate entry of the source. Read-outs that look alike come from different tables or passages of the source.

Legend:
[1] = tested on: CYP3A4/CYP3A5‐dependent metabolism; assay type: in vivo, patients (kidney transplant recipients with late ABMR); details: for C0/D ratio: week 12, median [IQR]
CYP2C19 and CYP3A4 = test: Pantoprazole pharmacokinetics; assay type: in vivo, patients (kidney transplant recipients with late ABMR)
Outline: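 20 mg pantoprazole given as an i.v. bolus on day 0, week 12 and week 52. At day 0 and week 12, dosing preceded study injection. EDTA blood was drawn pre-dose and 1, 2, 3, 4, 5 and 6 h after dosing, spun at 2000 g for 10 min at 4°C and stored at −80 °C. Plasma levels measured by HPLC-MS/MS. Noncompartmental Cmax, AUC0-last, AUC0-inf and T1/2 reported as median (IQR); Wilcoxon/Mann–Whitney tests.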

CYP enzymes = details: critically ill patients; cited from earlier work
[2] = earlier studies; cited from earlier work
CYP3A4/CYP3A5 = assay type: in vivo, patients (kidney transplant recipients with late ABMR); details: human, whole blood, C0 level; for C0 at 12 week: week 12, median [IQR]
CYP3A4 [3] = details: patients with rheumatoid arthritis; cited from earlier work
CYP3A4 [4] = details: 19 patients with active rheumatoid arthritis; cited from earlier work
C‐reactive protein (CRP) = test: High‐sensitive CRP under clazakizumab; assay type: in vivo, patients (kidney transplant recipients with late ABMR); details: clazakizumab 25 mg s.c. 4‐weekly
Outline: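 Serum high-sensitivity CRP measured by latex particle-enhanced immunoturbidimetric assay on an automated analyser (functional sensitivity 0.03 mg/dl). Randomised double-blind design: clazakizumab 25 mg s.c. or 0.9% saline placebo every 4 weeks to week 12, then open clazakizumab 4-weekly to week 52. Data given as median (IQR).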

Liver parameters = assay type: in vivo, patients (kidney transplant recipients with late ABMR); details: ALAT, AST, CHE
[5] = tested on: late antibody‐mediated rejection (ABMR); details: cited from earlier work
[6] = Clazakizumab arm (n = 10), median (IQR)
[7] = Placebo arm (clazakizumab in part B), median (IQR)
[8] = Placebo arm (n = 10), median (IQR)

CO[C@H]1C[C@@H]2CC[C@@H](C)[C@@](O)(O2)C(=O)C(=O)N2CCCC[C@H]2C(=O)O[C@H]([C@H](C)C[C@@H]2CC[C@@H](OCCO)[C@H](OC)C2)CC(=O)[C@H](C)/C=C(\C)[C@@H](O)[C@@H](OC)C(=O)[C@H](C)C[C@H](C)/C=C/C=C/C=C/1C [everolimus]
decrease in C0/D ratio ([1]; single patient, individual course over the study): approximately 50%

COc1ccnc(C[S+]([O-])c2nc3ccc(OC(F)F)cc3[nH]2)c1OC (centres unmarked) [pantoprazole]
Percent change from day 0 to week 12, AUC0‐inf (CYP2C19 and CYP3A4; [6]): 4.0 (−6.4‐80.3) Percent
Percent change from day 0 to week 12, T1/2 (CYP2C19 and CYP3A4; [6]): 18.4 (−0.4–23.2) Percent
Percent change from day 0 to week 52, AUC0‐inf (CYP2C19 and CYP3A4; Clazakizumab arm, median (IQR)): 52.3 (−5.6–64.1) Percent
Percent change from day 0 to week 52, AUC0‐last (CYP2C19 and CYP3A4; Clazakizumab arm, median (IQR)): 41.9 (0.4–84.5) Percent
Percent change from day 0 to week 52, Cmax (CYP2C19 and CYP3A4; Clazakizumab arm, median (IQR)): 22.5 (1.6‐37.8) Percent
Percent change from day 0 to week 52, T1/2 (CYP2C19 and CYP3A4; Clazakizumab arm, median (IQR)): 8.8 (−9.7‐56.8) Percent
Percent change from day 0 to week 52, AUC0‐inf (CYP2C19 and CYP3A4; [7]): 0.72 (−42.7–64.0) Percent
Percent change from day 0 to week 52, AUC0‐last (CYP2C19 and CYP3A4; [7]): 13.6 (−47.2–50.5) Percent
Percent change from day 0 to week 12, AUC0‐inf (CYP2C19 and CYP3A4; [8]): 13.8 (−17.7‐27.8) Percent
Percent change from day 0 to week 12, AUC0‐last (CYP2C19 and CYP3A4; [8]): 15.6 (−18.7‐31.1) Percent
Percent change from day 0 to week 12, Cmax (CYP2C19 and CYP3A4; [8]): 5.7 (−10.7‐41.3) Percent
Percent change from day 0 to week 12, T1/2 (CYP2C19 and CYP3A4; [8]): 0.2 (−14.4‐21.5) Percent
Percent change from day 0 to week 12, AUC0‐inf (CYP2C19 and CYP3A4; Total (n = 20), median (IQR)): 11.6 (−11.7‐31.4) Percent
Percent change from day 0 to week 12, AUC0‐last (CYP2C19 and CYP3A4; Total (n = 20), median (IQR)): 10.4 (−8.0‐27.8) Percent
Percent change from day 0 to week 12, Cmax (CYP2C19 and CYP3A4; Total (n = 20), median (IQR)): 2.1 (−12.2‐26.3) Percent
Percent change from day 0 to week 12, T1/2 (CYP2C19 and CYP3A4; Total (n = 20), median (IQR)): 5.9 (−4.5–23.2) Percent
Percent change from day 0 to week 52, AUC0‐inf (CYP2C19 and CYP3A4; Total, median (IQR)): 31.9 (−22.5–64.0) Percent
Percent change from day 0 to week 52, AUC0‐last (CYP2C19 and CYP3A4; Total, median (IQR)): 25.3 (−15.9–51.7) Percent
Percent change from day 0 to week 52, Cmax (CYP2C19 and CYP3A4; Total, median (IQR)): 5.5 (−22.1‐33.6) Percent
Cmax (CYP2C19 and CYP3A4; human, plasma, iv, 20 mg, Cmax, 20 mg i.v., day 0, Total (n = 20), median (IQR)): 1490 ng/mL
half-life (CYP2C19 and CYP3A4; human, plasma, iv, 20 mg, T1/2, 20 mg i.v., day 0, Total (n = 20), median (IQR)): 1.08 h
half‐life, fold longer than in this study's patients / healthy volunteers (CYP enzymes): approximately 5 fold
half‐life [2]: generally less than two hours
time to complete absorption [2]: about 12 hours

C=CC[C@@H]1/C=C(\C)C[C@H](C)C[C@H](OC)[C@H]2O[C@@](O)(C(=O)C(=O)N3CCCC[C@H]3C(=O)O[C@H](/C(C)=C/[C@@H]3CC[C@@H](O)[C@H](OC)C3)[C@H](C)[C@@H](O)CC1=O)[C@H](C)C[C@@H]2OC [tacrolimus]
C0 at 12 week (CYP3A4/CYP3A5; clazakizumab arm (n = 6)): 7 ng/mL
C0 at 12 week (CYP3A4/CYP3A5; placebo arm (n = 7)): 6.4 ng/mL
concentration at 0 day (CYP3A4/CYP3A5; baseline, Clazakizumab arm, median (IQR)): 5.6 ng/mL
C0/D ratio ([1]; clazakizumab arm (n = 6)): 2.15 [1.13–4.35] ng/ml/mg
C0/D ratio ([1]; placebo arm (n = 7)): 2.0 [0.73–2.03] ng/ml/mg

tocilizumab: anti‐IL‐6R antibody
effect on CYP activity and simvastatin metabolism (CYP3A4 [3]): restored diminished CYP activity and substantially enhanced the metabolism of simvastatin

B1: sarilumab: anti‐IL‐6R antibody (antibody, chains of the INN, looked up, V domains shown)
VH: EVQLVESGGGLVQPGRSLRLSCAASRFTFDDYAMHWVRQAPGKGLEWVSGISWNSGRIGYADSVKGRFTISRDNAENSLFLQMNGLRAEDTALYYCAKGRDSFDIWGQGTMVTVSS
VL: DIQMTQSPSSVSASVGDRVTITCRASQGISSWLAWYQQKPGKAPKLLIYGASSLESGVPSRFSGSGSGTDFTLTISSLQPEDFASYYCQQANSFPYTFGQGTKLEIK
effect on altered simvastatin exposure (CYP3A4 [4]): fully reversed

B2: clazakizumab: monoclonal anti‐IL‐6 antibody (Vitaeris Inc.), 25 mg subcutaneously at 4‐weekly intervals (antibody, chains of the INN, looked up, V domains shown)
VH: EVQLVESGGGLVQPGGSLRLSCAASGFSLSNYYVTWVRQAPGKGLEWVGIIYGSDETAYATSAIGRFTISRDNSKNTLYLQMNSLRAEDTAVYYCARDDSSDWDAKFNLWGQGTLVTVSS
VL: AIQMTQSPSSLSASVGDRVTITCQASQSINNELSWYQQKPGKAPKLLIYRASTLASGVPSRFSGSGSGTDFTLTISSLQPDDFATYYCQQGYSLRNIDNAFGGGTKVEIK
impact on pantoprazole pharmacokinetics / CYP‐dependent drug metabolism (CYP2C19 and CYP3A4; IL‐6 blockade up to 52 weeks): no clinically meaningful impact; also recorded: did not enhance CYP‐dependent drug metabolism
effect on CRP levels (C‐reactive protein (CRP)): suppressed to undetectable levels; also recorded: virtually complete reduction
effect on liver parameters (Liver parameters): no meaningful effect
effect on DSA ([5]; after 3 months): significant reduction of DSA
effect on ABMR activity (microcirculation inflammation, molecular ABMR scores) ([5]; after prolonged treatment): modulation of ABMR activity
effect on progression of graft dysfunction ([5]; over a period of a year): significantly halted the progression of graft dysfunction
